Results as given in ChEMBL document CHEMBL3352597, “Heck products of parthenolide and melampomagnolide-B as anticancer modulators that modify cell cycle progression” (Eur J Med Chem, 2014).
The source made the active and inactive calls. The calls are words filed in the database; no cut-off is given here.

Columns and labels:
[1] = system: HL-60(TB); experiment: Anticancer activity against human HL-60(TB) cells assessed as growth inhibition at 10^-5 M; format: functional; details: read-out: GI
Method in brief: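 NCI 60 panel initial screen at a single concentration of 10^-5 M. Value is reported as percent growth inhibition of the cell line.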

[2] = system: K562; experiment: Anticancer activity against human K562 cells assessed as growth inhibition at 10^-5 M; format: functional; details: read-out: GI
Method in brief: (§1)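 NCI-60 human tumour cell line panel screened at a single concentration of 10^-5 M; value is percent growth inhibition relative to untreated growth.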

[3] = Anticancer activity against human RPMI8226 cells assessed as growth inhibition at 10^-5 M; format: functional; details: RPMI-8226, read-out: GI; method in brief: as §1
[4] = system: Oocyte; experiment: Induction of immature stage VI Xenopus oocyte maturation assessed as stimulation of progesterone-mediated maturation measured as germinal vesicle (nuclear) breakdown after overnight incubation; format: functional, cell-based; details: Xenopus laevis
[5] = system: Xenopus; experiment: Induction of progesterone-independent of MPF activation in immature stage VI Xenopus oocyte by Western blot analysis
Method in brief: (§2)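 Oocytes treated with DMSO or compound without progesterone, harvested when 50% of treated oocytes completed GVBD, sorted by GVBD status. Lysates run on 10% gel and blotted with phospho-MAPK Thr202/Tyr204 and phospho-Cdc2 Tyr15 antibodies (1:1000), with tubulin as loading control. MPF activation read as Cdc2 dephosphorylation.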

[6] = system: Xenopus; experiment: Induction of progesterone-independent of MAPK activation in immature stage VI Xenopus oocyte by Western blot analysis; method in brief: as §2
[7] = system: Oocyte; experiment: Induction of immature stage VI Xenopus oocyte maturation assessed as spontaneous maturation measured as germinal vesicle (nuclear) breakdown at 100 uM after overnight incubation; format: functional, cell-based
Method in brief: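 Isolated Xenopus oocytes (20 per well) incubated overnight with compound in DMSO at 100 μM final, no progesterone. The next morning, GVBD is scored as a white spot at the animal pole. Rate is expressed relative to DMSO controls, where 2.0 means spontaneous maturation.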

[8] = system: MCF7; experiment: Anticancer activity against human MCF7 cells assessed as growth inhibition at 10^-5 M; format: functional; details: read-out: GI; method in brief: as §1
[9] = Anticancer activity against human PC3 cells assessed as growth inhibition at 10^-5 M; format: functional; details: PC-3, read-out: GI; method in brief: as §1
[10] = system: CCRF-CEM; experiment: Anticancer activity against human CCRF-CEM cells assessed as growth inhibition at 10^-5 M; format: functional; details: read-out: GI; method in brief: as §1
[11] = Anticancer activity against human MOLT4 cells assessed as growth inhibition at 10^-5 M; format: functional; details: MOLT-4, read-out: GI; method in brief: as §1
[12] = system: Oocyte; experiment: Inhibition of immature stage VI Xenopus oocyte maturation assessed as inhibition of progesterone-mediated maturation measured as germinal vesicle (nuclear) breakdown after overnight incubation; format: functional, cell-based; details: Xenopus laevis
[13] = system: Oocyte; experiment: Inhibition of immature stage VI Xenopus oocyte maturation assessed as inhibition of progesterone-mediated maturation measured as germinal vesicle (nuclear) breakdown at 100 uM after overnight incubation; format: functional, cell-based
Method in brief: (§3)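 Oocytes (20 per well) pre-treated overnight with compound (100 μM final, DMSO) or DMSO vehicle, then stimulated with 2 μg/ml progesterone. GVBD (animal-pole white spot) scored at the time 50% of DMSO controls reach GVBD. Rate relative to control: 1.0 means no difference, above 1.0 acceleration, below 1.0 delay, 0.0 no maturation. Differences over 20% followed up.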

[14] = system: Oocyte; experiment: Inhibition of immature stage VI Xenopus oocyte maturation assessed as inhibition of progesterone-mediated maturation measured as germinal vesicle (nuclear) breakdown at 1 to 100 uM after overnight incubation; format: functional, cell-based
[15] = system: Xenopus; experiment: Inhibition of MPF in immature stage VI Xenopus oocyte by Western blot analysis
Method in brief: (§4)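 Oocytes pre-treated with DMSO or compound, stimulated with progesterone, and lysed at the time 50% of DMSO oocytes reached GVBD. Lysates analysed by 10% gel western blot with phospho-Cdc2 Tyr15 (inhibitory site) and phospho-MAPK antibodies (1:1000), tubulin 1:20,000. Membrane blocked in 1% BSA, 60 min, room temperature.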

[16] = system: Xenopus; experiment: Inhibition of Cyclin B/CDK in immature stage VI Xenopus oocyte by Western blot analysis; method in brief: as §4
[17] = system: Oocyte; experiment: Induction of immature stage VI Xenopus oocyte maturation assessed as stimulation of progesterone-mediated maturation measured as germinal vesicle (nuclear) breakdown at 100 uM after overnight incubation; format: functional, cell-based; method in brief: as §3

SMILES: C/C1=C\CC[C@@]2(C)O[C@@H]2[C@H]2OC(=O)/C(=C/c3ccccc3Br)[C@@H]2CC1
- inhibition of growth at 10 µM [1]: 34.1%
- inhibition of growth at 10 µM [2]: 28.1%
- inhibition of growth at 10 µM [3]: 21.3%
- EC50 [4]: 6 µM
- Activity [5]: Active
- Activity [6]: Active
- Activity [7]: Active
- inhibition of growth at 10 µM [8]: 24.3%
- inhibition of growth at 10 µM [9]: 42.3%
- inhibition of growth at 10 µM [10]: 22.3%
- inhibition of growth at 10 µM [11]: 31.2%

SMILES: C/C1=C\CC[C@@]2(C)O[C@@H]2[C@H]2OC(=O)/C(=C/c3ccc(N)cc3)[C@@H]2CC1
- EC50 [12]: 5 µM
- inhibition [13]: Active
- inhibition [14]: Active
- inhibition of growth at 10 µM [9]: 20.5%
- inhibition [15]: inactive
- inhibition [16]: inactive
- inhibition of growth at 10 µM [11]: 24.2%

SMILES: C[C@@]12CC/C=C(/CO)CC[C@@H]3/C(=C\c4cccc(C(F)(F)F)c4)C(=O)O[C@@H]3[C@@H]1O2
- Activity [17]: Active

SMILES: C[C@@]12CC/C=C(/CO)CC[C@@H]3/C(=C\c4ncc[nH]4)C(=O)O[C@@H]3[C@@H]1O2
- Activity [17]: Active
